The text below walks through data of ChEMBL document CHEMBL1781932 (J Med Chem, 2011).

Values after ≈ are worked out from the molar mass of the structure shown. Bounds are passed on as bounds.

What all share (format): functional
The test system of assay [1] is Staphylococcus aureus. The experiment in a line: Antimicrobial activity against tetracycline-susceptible Staphylococcus aureus isolate 101 by CLSI dilution method.
Assay [2] relates to Staphylococcus aureus. The experiment in a line: Antimicrobial activity against tetracycline-resistant Staphylococcus aureus isolate 158 harboring tetK gene by CLSI dilution method.
Assay [3] relates to Enterococcus faecalis. The experiment in a line: Antimicrobial activity against tetracycline-susceptible Enterococcus faecalis isolate 103 by CLSI dilution method. In a few lines: (§1)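 Broth microdilution per CLSI in fresh cation-adjusted Mueller Hinton broth, kept at 4 °C before testing, with defibrinated horse blood added as appropriate. Strains were from ATCC. MIC in µg/mL. Runs were accepted when comparator antibiotics against ATCC quality-control strains fell within recommended ranges.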

The subject of assay [4] is Streptococcus pneumoniae. The experiment in a line: Antimicrobial activity against tetracycline-susceptible Streptococcus pneumoniae isolate 106 by CLSI dilution method. The procedure, abridged:
as §1

In assay [5] the test system is Streptococcus pneumoniae. The experiment in a line: Antimicrobial activity against tetracycline-resistant Streptococcus pneumoniae isolate 160 harboring tetM gene by CLSI dilution method.
For assay [6], the system named is Escherichia coli. The experiment in a line: Antimicrobial activity against tetracycline-resistant Escherichia coli isolate 155 harboring tetA gene by CLSI dilution method.
The test system of assay [7] is Acinetobacter baumannii. The experiment in a line: Antimicrobial activity against tetracycline-susceptible Acinetobacter baumannii isolate 110 by CLSI dilution method. The procedure, abridged:
as §1

Assay [8] relates to Pseudomonas aeruginosa. The experiment in a line: Antimicrobial activity against tetracycline-susceptible Pseudomonas aeruginosa isolate 111 by CLSI dilution method. The procedure, abridged:
as §1

Assay [9] concerns Klebsiella pneumoniae. The experiment in a line: Antimicrobial activity against tetracycline-resistant Klebsiella pneumoniae isolate 153 harboring tetA gene by CLSI dilution method.
In assay [10] the test system is Escherichia coli. The experiment in a line: Antimicrobial activity against tetracycline-susceptible Escherichia coli isolate 107 by CLSI dilution method. The procedure, abridged:
as §1

In assay [11] the test system is Staphylococcus aureus. The experiment in a line: Antimicrobial activity against methicillin-, tetracycline-resistant Staphylococcus aureus isolate 161 harboring tetM gene by CLSI dilution method.
Assay [12] relates to Klebsiella pneumoniae. The experiment in a line: Antimicrobial activity against tetracycline-susceptible Klebsiella pneumoniae isolate 109 by CLSI dilution method. In a few lines: as §1
For assay [13], the system named is Enterobacter cloacae. The experiment in a line: Antimicrobial activity against tetracycline-susceptible Enterobacter cloacae isolate 108 by CLSI dilution method. The procedure, abridged:
as §1

In general, MIC refers to the smallest concentration in the dilution series that meets the test's criterion for growth inhibition. Low readings indicate a more susceptible organism, high ones a less susceptible organism. For the compound `CN(C)C1CN(Cc2ccc3cc4c(c(O)c3c2)C(=O)C2=C(O)[C@]3(O)C(=O)C(C(N)=O)=C(O)[C@@H](N(C)C)[C@@H]3C[C@@H]2C4)C1`, the MIC in assay [1] turned out to be 2 mg/L (≈ 3.47 µM); in assay [2] it was 1 mg/L (≈ 1.73 µM); in assay [3], 1 mg/L (≈ 1.73 µM); in assay [4], 0.0625 mg/L (≈ 0.108 µM); in [5], 1 mg/L (≈ 1.73 µM); in assay [6] it was 16 mg/L (≈ 27.7 µM). In addition, the MIC in assay [7] is 4 mg/L (≈ 6.94 µM); in assay [8] it was more than 32 mg/L; in assay [9] it was 8 mg/L (≈ 13.9 µM).
Consider `COc1c2c(c(O)c3cc(CNC(C)(C)C)ccc13)C(=O)C1=C(O)[C@]3(O)C(=O)C(C(N)=O)=C(O)[C@@H](N(C)C)[C@@H]3C[C@@H]1C2`, for which the MIC was found to be 0.25 mg/L (≈ 0.431 µM) in assay [1]; 0.25 mg/L (≈ 0.431 µM) in [2]; 0.25 mg/L (≈ 0.431 µM) in assay [3]; 0.0156 mg/L (≈ 0.0269 µM) in [4]; 0.5 mg/L (≈ 0.863 µM) in assay [5]; 1 mg/L (≈ 1.73 µM) in [10]. Besides, the MIC in assay [6] is 8 mg/L (≈ 13.8 µM); in [7], 2 mg/L (≈ 3.45 µM); in assay [8], 16 mg/L (≈ 27.6 µM); in assay [9], 8 mg/L (≈ 13.8 µM).
For `COc1c2c(c(O)c3cc(CN(C)C)ccc13)C(=O)C1=C(O)[C@]3(O)C(=O)C(C(N)=O)=C(O)[C@@H](N(C)C)[C@@H]3C[C@@H]1C2`, the MIC in assay [1] turned out to be 0.25 mg/L (≈ 0.453 µM); in [11] it was 2 mg/L (≈ 3.63 µM); in [2], 0.25 mg/L (≈ 0.453 µM); in [3], 0.25 mg/L (≈ 0.453 µM); in assay [4], 0.0156 mg/L (≈ 0.0283 µM); in assay [5], 0.25 mg/L (≈ 0.453 µM). Besides, the MIC in [6] worked out at 8 mg/L (≈ 14.5 µM); in [7], 1 mg/L (≈ 1.81 µM); in assay [8], 32 mg/L (≈ 58 µM); in assay [12], 4 mg/L (≈ 7.25 µM).
In the case of `CN(C)[C@@H]1C(O)=C(C(N)=O)C(=O)[C@@]2(O)C(O)=C3C(=O)c4c(cc5c(CN6CCC6)cccc5c4O)C[C@H]3C[C@@H]12`, the MIC in assay [1] came out at 1 mg/L (≈ 1.87 µM); in assay [11], 4 mg/L (≈ 7.5 µM); in [2], 0.5 mg/L (≈ 0.937 µM); in assay [3], 2 mg/L (≈ 3.75 µM); in [4], 0.25 mg/L (≈ 0.469 µM); in [5], 2 mg/L (≈ 3.75 µM). The MIC is 8 mg/L (≈ 15 µM) in assay [10]; more than 32 mg/L in assay [6]; 32 mg/L (≈ 60 µM) in assay [7]; more than 32 mg/L in assay [8]; 16 mg/L (≈ 30 µM) in assay [12]; more than 32 mg/L in assay [9].
As for `CN(C)[C@@H]1C(O)=C(C(N)=O)C(=O)[C@@]2(O)C(O)=C3C(=O)c4c(cc5cc(N)ccc5c4O)C[C@H]3C[C@@H]12`, the MIC in assay [3] was 4 mg/L (≈ 8.34 µM); in [4] it was 2 mg/L (≈ 4.17 µM); in [5], 8 mg/L (≈ 16.7 µM); in assay [10], more than 32 mg/L; in assay [6] it was more than 32 mg/L; in [7], 16 mg/L (≈ 33.4 µM). The MIC in [8], in assay [13], in assay [12] and in [9] was more than 32 mg/L each time.
Turning to `CNC(=O)Oc1c2c(c(O)c3cc(CN4CCC4)ccc13)C(=O)C1=C(O)[C@]3(O)C(=O)C(C(N)=O)=C(O)[C@@H](N(C)C)[C@@H]3C[C@@H]1C2`, the MIC was 8 mg/L (≈ 13.2 µM) in assay [1]; 8 mg/L (≈ 13.2 µM) in [3]; 1 mg/L (≈ 1.65 µM) in assay [4]; 4 mg/L (≈ 6.59 µM) in assay [5]; 32 mg/L (≈ 52.8 µM) in [10]; more than 32 mg/L in assay [6]. For the same compound, the MIC in assay [7], in [8], in [13], in [12] and in assay [9] was more than 32 mg/L throughout.
Consider `CN(C)[C@@H]1C(O)=C(C(N)=O)C(=O)[C@@]2(O)C(O)=C3C(=O)c4c(cc5ccccc5c4O)C[C@H]3C[C@@H]12`, for which the MIC in [1] is 1 mg/L (≈ 2.15 µM); in assay [11] it was 1 mg/L (≈ 2.15 µM); in assay [3] it was 0.5 mg/L (≈ 1.08 µM); in [4], 0.25 mg/L (≈ 0.538 µM); in assay [5], 0.25 mg/L (≈ 0.538 µM); in [10], more than 32 mg/L. For the same compound, the MIC in assay [6] is more than 32 mg/L; in assay [7], 8 mg/L (≈ 17.2 µM); in assay [8], more than 32 mg/L.
